One may read the Kd as a measure of binding affinity in units of concentration.

*1 amine or outer side, *2 acyl side, *3 side chain or, on linkers, in order; H or OH if unused. Where a SMILES comes first, the peptide text is derived from it. [ ]: non-standard residue; d: D form. The star is where a group is joined. ξ: configuration not given here. Sta(3ξ) = CC(C)C[C@H](N[*:1])C(O)CC(=O)[*:2]; Sta = CC(C)C[C@H](N)[C@@H](O)CC(=O)O; Isovaleryl = CC(C)CC(=O)*

The target in this assay is T1, Renin (Homo sapiens, UniProt P00797).
T1 sequence (P00797 whole entry): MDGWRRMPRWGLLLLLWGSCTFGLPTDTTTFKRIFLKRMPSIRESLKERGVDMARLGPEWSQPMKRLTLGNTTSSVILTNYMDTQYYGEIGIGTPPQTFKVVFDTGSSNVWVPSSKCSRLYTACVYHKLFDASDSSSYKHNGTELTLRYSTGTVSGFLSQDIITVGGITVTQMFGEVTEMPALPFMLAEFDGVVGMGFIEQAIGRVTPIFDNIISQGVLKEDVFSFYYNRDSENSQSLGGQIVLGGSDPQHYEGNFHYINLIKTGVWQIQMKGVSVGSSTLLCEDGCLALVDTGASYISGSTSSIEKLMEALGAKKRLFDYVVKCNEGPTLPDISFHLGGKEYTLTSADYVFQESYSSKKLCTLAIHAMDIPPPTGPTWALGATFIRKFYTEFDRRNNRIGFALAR
Description: Dissociation constant (Kd) of renin inhibitor was determined over a temperature range of 8-37 degree by the fluorescence displacement assay. In a few lines:
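Recombinant human renin, purified, with stock concentration set by amino acid analysis. Competitive displacement of a dansylated fluorescent peptide inhibitor, read on a spectrofluorometer in ratio mode at 8–37 °C. Unlabeled-inhibitor Kd was calculated from probe Kd, probe concentration, fraction of probe bound, total inhibitor and enzyme concentrations. Duplicates were run at two inhibitor concentrations, and van't Hoff plots were built.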
With `CC[C@H](C)[C@H](NC(=O)[C@@H](C[C@H](O)[C@H](CC(C)C)NC(=O)[C@H](Cc1cnc[nH]1)NC(=O)[C@H](Cc1ccccc1)NC(=O)[C@@H]1CCCN1C(C)=O)C(C)C)C(N)=O`, the Kd worked out at 5.4 nM.

`CC[C@H](C)[C@H](NC(=O)[C@@H](C[C@H](O)[C@H](CC(C)C)NC(=O)[C@H](Cc1c[nH]cn1)NC(=O)[C@H](Cc1ccccc1)NC(=O)[C@H]1CCCN1C(C)=O)C(C)C)C(N)=O` had a Kd of 1.3 nM. Against the preceding compound, the Kd is about 4.2-fold lower.

On to `CC(=O)N[C@@H](Cc1ccccc1)C(=O)N[C@@H](Cc1c[nH]cn1)C(=O)N[C@H](CN[C@@H](Cc1ccccc1)C(N)=O)Cc1ccccc1`, for which binding was characterised by a dissociation constant (Kd) of 220 nM.

Turning to `CC[C@H](C)[C@H](NC(=O)[C@@H](C[C@H](O)[C@H](CC(C)C)NC(=O)[C@H](Cc1cnc[nH]1)NC(=O)[C@H](Cc1ccccc1)NC(C)=O)C(C)C)C(N)=O`, the Kd turned out to be 370 nM. This Kd is about 1.7-fold higher than that of the compound before.

As for `CC[C@H](C)[C@H](NC(=O)[C@@H](C[C@H](O)[C@H](CC(C)C)NC(=O)[C@H](Cc1c[nH]cn1)NS(=O)(=O)c1cccc2c(N(C)C)cccc12)C(C)C)C(=O)NCc1ccccn1`, the Kd was determined as 1000 nM.

In turn, `CCC(C)CNC(=O)[C@H](Cc1ccccc1)NC[C@H](Cc1ccccc1)NC(=O)[C@H](Cc1cnc[nH]1)NC(=O)[C@H](Cc1ccccc1)NC(=O)[C@@H]1CCCN1C(C)=O` (stereo partly drawn) showed a Kd of 2.5 nM.

Compound `CC(=O)N1CCC[C@H]1C(=O)N[C@@H](Cc1ccccc1)C(=O)N[C@@H](Cc1c[nH]cn1)C(=O)N[C@H](CN[C@@H](Cc1ccccc1)C(N)=O)Cc1ccccc1` gave a Kd of 29 nM.

`CC[C@H](C)[C@H](NC(=O)[C@@H](NC[C@H](CC(C)C)NC(=O)[C@H](Cc1c[nH]cn1)NC(=O)[C@H](Cc1ccccc1)NC(=O)[C@@H]1CCCN1C(=O)[C@H](Cc1c[nH]cn1)NC(=O)[C@@H]1CCCN1)C(C)C)C(=O)N[C@@H](Cc1c[nH]cn1)C(=O)N[C@@H](CCCCN)C(=O)O` showed a Kd of 8 nM.

As to `CC[C@H](C)[C@H](NC(=O)C[C@H](O)[C@H](CC(C)C)NC(=O)[C@H](Cc1cnc[nH]1)NC(=O)[C@H](Cc1ccccc1)NC(C)=O)C(N)=O` (Ac-FH[Sta]I-NH2), binding was put at a Kd of 204 nM.

Regarding `CC[C@H](C)[C@H](NC(=O)C[C@H](O)[C@H](CC(C)C)NC(=O)[C@H](Cc1c[nH]cn1)NC(=O)[C@H](Cc1ccccc1)NC(=O)[C@@H]1CCCN1C(=O)[C@H](Cc1c[nH]cn1)NC(C)=O)C(N)=O` (Ac-HPFH[Sta]I-NH2), the Kd was 23 nM.

The compound `CC[C@H](C)[C@H](NC(=O)C[C@H](O)[C@H](CC(C)C)NC(=O)[C@H](Cc1c[nH]cn1)NC(=O)[C@H](Cc1ccccc1)NC(=O)[C@@H]1CCCN1C(C)=O)C(N)=O` (Ac-PFH[Sta]I-NH2) returned a Kd of 98 nM.

In turn, `CC[C@H](C)[C@H](NC(=O)CC(O)[C@H](CC(C)C)NC(=O)[C@H](Cc1c[nH]cn1)NC(=O)[C@H](Cc1ccccc1)NC(=O)[C@@H]1CCCN1C(=O)[C@H](Cc1c[nH]cn1)NC(=O)CC(C)C)C(=O)N[C@@H](Cc1ccccc1)C(N)=O` (stereo partly drawn) (Isovaleryl-HPFH[Sta(3ξ)]IF-NH2) registered a Kd of 1.7 nM.

Regarding H-PHPFHFFIHK-OH, the Kd came out at 810 nM.
